Converted amounts (≈) assume the structure as drawn.
Tests used:
Format in all cases: functional
Klebsiella aerogenes = assay: Antimicrobial activity against Enterobacter aerogenes after 24 hrs by broth microdilution method
In short: (§1)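 Broth microdilution. Bacteria were grown on Mueller-Hinton agar and diluted in Mueller-Hinton broth. Compounds were made as 1000 µg/mL stocks in 50% DMSO/H₂O and added to wells as two-fold dilutions starting at 500 µg/mL, then inoculated. Sealed plates were incubated at 37 °C for 24 h in a humid chamber. MIC was the lowest concentration with no visible turbidity.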

Nannizzia gypsea = assay: Antimicrobial activity against Microsporum gypseum after 48 hrs by broth microdilution method
In short: (§2)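 Fungi were grown on Sabouraud dextrose agar. Inocula were prepared in Sabouraud liquid medium at 37 °C for 12 h, then diluted in RPMI-1640 with L-glutamine, MOPS-buffered at pH 7. Compounds were made as 1000 µg/mL stocks in 50% DMSO/H₂O and tested as two-fold dilutions from 500 µg/mL. Sealed plates were incubated at 37 °C for 48 h in a humid chamber. MIC was the lowest concentration without visible turbidity.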

Pseudomonas aeruginosa = assay: Antimicrobial activity against Pseudomonas aeruginosa after 24 hrs by broth microdilution method; in short: as §1
Candida albicans = assay: Antimicrobial activity against Candida albicans after 48 hrs by broth microdilution method; in short: as §2
Candida parapsilosis = assay: Antimicrobial activity against Candida parapsilosis after 48 hrs by broth microdilution method; conditions: Lodderomyces parapsilosis; in short: as §2
Priestia megaterium = assay: Antimicrobial activity against Bacillus megaterium after 24 hrs by broth microdilution method; in short: as §1
Enterococcus faecalis = assay: Antimicrobial activity against Enterococcus faecalis after 24 hrs by broth microdilution method; in short: as §1
Aspergillus flavus = assay: Antimicrobial activity against Aspergillus flavus after 48 hrs by broth microdilution method; in short: as §2
Staphylococcus aureus = assay: Antimicrobial activity against Staphylococcus aureus after 24 hrs by broth microdilution method; in short: as §1
Escherichia coli = assay: Antimicrobial activity against Escherichia coli after 24 hrs by broth microdilution method; in short: as §1

| MIC (Klebsiella aerogenes) [µg/mL] | MIC (Nannizzia gypsea) [µg/mL] | MIC (Pseudomonas aeruginosa) [µg/mL] | MIC (Candida albicans) [µg/mL] | MIC (Candida parapsilosis) [µg/mL] | MIC (Priestia megaterium) [µg/mL] | MIC (Enterococcus faecalis) [µg/mL] | MIC (Aspergillus flavus) [µg/mL] | MIC (Staphylococcus aureus) [µg/mL] | MIC (Escherichia coli) [µg/mL] | SMILES |
| --- | --- | --- | --- | --- | --- | --- | --- | --- | --- | --- |
| 1.15 (≈ 2.07 µM) | 9.14 (≈ 16.5 µM) | 1.51 (≈ 2.72 µM) | 11.3 (≈ 20.4 µM) | 10.4 (≈ 18.7 µM) | 1.43 (≈ 2.57 µM) | 1.36 (≈ 2.45 µM) | 12.2 (≈ 22 µM) | 1.12 (≈ 2.02 µM) | 1.12 (≈ 2.02 µM) | Fc1ccc(Nc2c(-c3c[nH]c4ccc(Br)cc34)nc3ccc(-c4nc5ccc(F)cc5[nH]4)cn23)cc1 |
| 2.35 (≈ 3.86 µM) | 7.44 (≈ 12.2 µM) | 2.11 (≈ 3.47 µM) | 8.72 (≈ 14.3 µM) | 6.22 (≈ 10.2 µM) | 4.24 (≈ 6.97 µM) | 3.17 (≈ 5.21 µM) | 9.35 (≈ 15.4 µM) | 2.52 (≈ 4.14 µM) | 2.13 (≈ 3.5 µM) | O=[N+]([O-])c1ccc(-c2cnc(-c3ccc4nc(-c5c[nH]c6ccc(Br)cc56)c(Nc5ccc(F)cc5)n4c3)[nH]2)cc1 |
| 6.22 (≈ 10.8 µM) | 15.6 (≈ 27 µM) | 8.28 (≈ 14.3 µM) | 19.5 (≈ 33.8 µM) | 18.4 (≈ 31.9 µM) | 1.25 (≈ 2.16 µM) | 7.32 (≈ 12.7 µM) | 16.5 (≈ 28.5 µM) | 5.13 (≈ 8.88 µM) | 6.11 (≈ 10.6 µM) | Cc1ccc(-c2cnc(-c3ccc4nc(-c5c[nH]c6ccc(Br)cc56)c(Nc5ccc(F)cc5)n4c3)[nH]2)cc1 |
| 0.17 (≈ 0.292 µM) | 8.12 (≈ 14 µM) | 0.52 (≈ 0.894 µM) | 3.21 (≈ 5.52 µM) | 4.61 (≈ 7.93 µM) | 1.13 (≈ 1.94 µM) | 1.96 (≈ 3.37 µM) | 3.25 (≈ 5.59 µM) | 0.23 (≈ 0.396 µM) | 0.42 (≈ 0.722 µM) | Fc1ccc(Nc2c(-c3c[nH]c4ccc(Br)cc34)nc3ccc(-c4ncc(-c5ccc(F)cc5)[nH]4)cn23)cc1 |
| 0.35 (≈ 0.6 µM) | 4.25 (≈ 7.28 µM) | 0.21 (≈ 0.36 µM) | 2.54 (≈ 4.35 µM) | 2.22 (≈ 3.81 µM) | 1.97 (≈ 3.38 µM) | 0.37 (≈ 0.634 µM) | 3.13 (≈ 5.37 µM) | 0.31 (≈ 0.531 µM) | 0.11 (≈ 0.189 µM) | Fc1ccc(Nc2c(-c3c[nH]c4ccc(Br)cc34)nc3ccc(-c4nnc(-c5ccc(F)cc5)o4)cn23)cc1 |
| 4.42 (≈ 7.63 µM) | 13.4 (≈ 23.1 µM) | 5.64 (≈ 9.73 µM) | 11.6 (≈ 20.1 µM) | 10.4 (≈ 18 µM) | 6.44 (≈ 11.1 µM) | 7.56 (≈ 13 µM) | 6.55 (≈ 11.3 µM) | 3.13 (≈ 5.4 µM) | 6.72 (≈ 11.6 µM) | Cc1ccc(-c2nnc(-c3ccc4nc(-c5c[nH]c6ccc(Br)cc56)c(Nc5ccc(F)cc5)n4c3)o2)cc1 |
| 3.13 (≈ 5.13 µM) | 11.2 (≈ 18.4 µM) | 2.45 (≈ 4.01 µM) | 6.63 (≈ 10.9 µM) | 5.71 (≈ 9.35 µM) | 4.34 (≈ 7.11 µM) | 2.11 (≈ 3.46 µM) | 8.31 (≈ 13.6 µM) | 2.45 (≈ 4.01 µM) | 3.32 (≈ 5.44 µM) | O=[N+]([O-])c1ccc(-c2nnc(-c3ccc4nc(-c5c[nH]c6ccc(Br)cc56)c(Nc5ccc(F)cc5)n4c3)o2)cc1 |
| 5.35 (≈ 9.5 µM) | 17.5 (≈ 31.1 µM) | 5.45 (≈ 9.67 µM) | 16.4 (≈ 29 µM) | 15.5 (≈ 27.6 µM) | 7.54 (≈ 13.4 µM) | 7.34 (≈ 13 µM) | 15.4 (≈ 27.4 µM) | 7.43 (≈ 13.2 µM) | 6.21 (≈ 11 µM) | Cc1ccc2nc(-c3ccc4nc(-c5cnc6ccc(Br)cc6c5)c(Nc5ccc(F)cc5)n4c3)[nH]c2c1 |
| 1.55 (≈ 2.73 µM) | 1.21 (≈ 2.13 µM) | 1.35 (≈ 2.38 µM) | 1.11 (≈ 1.96 µM) | 1.22 (≈ 2.15 µM) | 2.53 (≈ 4.46 µM) | 1.47 (≈ 2.59 µM) | 1.36 (≈ 2.4 µM) | 1.46 (≈ 2.57 µM) | 1.34 (≈ 2.36 µM) | Fc1ccc(Nc2c(-c3cnc4ccc(Br)cc4c3)nc3ccc(-c4nc5ccc(F)cc5[nH]4)cn23)cc1 |
| 3.15 (≈ 5.3 µM) | 9.41 (≈ 15.8 µM) | 2.32 (≈ 3.9 µM) | 4.23 (≈ 7.12 µM) | 5.34 (≈ 8.98 µM) | 4.12 (≈ 6.93 µM) | 3.36 (≈ 5.65 µM) | 7.63 (≈ 12.8 µM) | 2.12 (≈ 3.57 µM) | 2.14 (≈ 3.6 µM) | O=[N+]([O-])c1ccc2nc(-c3ccc4nc(-c5cnc6ccc(Br)cc6c5)c(Nc5ccc(F)cc5)n4c3)[nH]c2c1 |
| 0.81 (≈ 1.36 µM) | 0.84 (≈ 1.42 µM) | 1.34 (≈ 2.26 µM) | 1.05 (≈ 1.77 µM) | 1.15 (≈ 1.94 µM) | 4.07 (≈ 6.86 µM) | 1.21 (≈ 2.04 µM) | 0.72 (≈ 1.21 µM) | 0.63 (≈ 1.06 µM) | 1.15 (≈ 1.94 µM) | Fc1ccc(Nc2c(-c3cnc4ccc(Br)cc4c3)nc3ccc(-c4ncc(-c5ccc(F)cc5)[nH]4)cn23)cc1 |
| 2.78 (≈ 4.72 µM) | 11.5 (≈ 19.5 µM) | 2.89 (≈ 4.9 µM) | 13.1 (≈ 22.3 µM) | 12.6 (≈ 21.3 µM) | 5.14 (≈ 8.72 µM) | 2.26 (≈ 3.83 µM) | 12.6 (≈ 21.4 µM) | 1.95 (≈ 3.31 µM) | 3.42 (≈ 5.8 µM) | Cc1ccc(-c2cnc(-c3ccc4nc(-c5cnc6ccc(Br)cc6c5)c(Nc5ccc(F)cc5)n4c3)[nH]2)cc1 |
| 1.74 (≈ 2.94 µM) | 11.2 (≈ 18.9 µM) | 2.57 (≈ 4.35 µM) | 12.2 (≈ 20.7 µM) | 12.2 (≈ 20.7 µM) | 3.15 (≈ 5.33 µM) | 2.32 (≈ 3.92 µM) | 11.3 (≈ 19.1 µM) | 1.24 (≈ 2.1 µM) | 2.43 (≈ 4.11 µM) | Cc1ccc(-c2nnc(-c3ccc4nc(-c5cnc6ccc(Br)cc6c5)c(Nc5ccc(F)cc5)n4c3)o2)cc1 |

— ChEMBL document CHEMBL1773057, “Design, synthesis and in vitro antimicrobial evaluation of novel Imidazo[1,2-a]pyridine and imidazo[2,1-b][1,3]benzothiazole motifs” (2011)
